From ChEMBL document CHEMBL1149614, “Exomethylene pyranonucleosides: efficient synthesis and biological evaluation of 1-(2,3,4-trideoxy-2-methylene-beta-d-glycero-hex-3-enopyranosyl)thymine” (Bioorg Med Chem, 2007) come the findings set out here.

System in one test: not listed separately
Description: Tumor selectivity index, ratio of CC50 for human H4 cells to CC50 for human Caco-2 cells. The class given is functional.
Conditions: not given
Put shortly: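 Ratio of 72 h crystal-violet CC50 in H4 cells to CC50 in Caco-2 cells.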
With `C=C1[C@@H](O)[C@@H](O)[C@@H](CO)O[C@H]1n1cc(C)c(=O)[nH]c1=O`, the Ratio turned out to be 24.9.
`Cc1cn([C@@H]2O[C@H](CO)[C@H](O)[C@H](O)C2=O)c(=O)[nH]c1=O`: the Ratio was determined as 25.
The same measure, in the same setting: with `C=C1C=C[C@@H](CO)O[C@H]1n1cc(C)c(=O)[nH]c1=O` the figure was 0.0014.
Same read-out and setting: with `C=C1C=C[C@@H](COC(c2ccccc2)(c2ccccc2)c2ccccc2)O[C@H]1n1cc(C)c(=O)[nH]c1=O` the figure was 0.04.
Still for that read-out and setting: with `O=c1[nH]cc(F)c(=O)[nH]1` [FLUOROURACIL] the figure was 10.

For the next test, the system named is Rotavirus. Description: Antiviral activity against Rotavirus RF infected in rhesus monkey MA104 cells assessed as neutralization of virus in solution before its attachment after 72 hrs. The conditions noted are these: MA104, 72 h. In kind it is functional, organism-based. An outline of the steps: (§1)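 Threefold dilutions from 0.5 mg/mL were co-incubated with rotavirus RF in trypsin-supplemented DMEM for 12 h at 37 °C, 5% CO2, before infecting monolayers. Results are mean % of virus-only control (n = 6) for each dilution. IC50 taken from the concentration–effect curve.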
Consider `C=C1[C@@H](O)[C@@H](O)[C@@H](CO)O[C@H]1n1cc(C)c(=O)[nH]c1=O`, for which the half-maximal inhibitory concentration (IC50) is 2.46 µM.
Turning to `Cc1cn([C@@H]2O[C@H](CO)[C@H](O)[C@H](O)C2=O)c(=O)[nH]c1=O`, the IC50 turned out to be 2.44 µM.
On to `Cc1cn([C@H]2C[C@H](N=[N+]=[N-])[C@@H](CO)O2)c(=O)[nH]c1=O` [ZIDOVUDINE], for which the IC50 was found to be 74.6 µM.

Another test has as its system Rotavirus. Description: Antiviral activity against Rotavirus RF in rhesus monkey MA104 cells assessed as inhibition of infectivity following virus attachment after 72 hrs. The conditions noted are these: MA104, 72 h. In kind it is functional, organism-based. An outline of the steps: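 Monolayers infected with rotavirus RF for 1 h at 37 °C in 5% CO2, then washed with unsupplemented DMEM and immediately given 3-fold serial dilutions from 0.5 mg/mL. Results are mean % of virus-only control absorbance (n = 6).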
For `C=C1[C@@H](O)[C@@H](O)[C@@H](CO)O[C@H]1n1cc(C)c(=O)[nH]c1=O`, the IC50 was 7.03 µM.
Still for that read-out and setting: under `Cc1cn([C@@H]2O[C@H](CO)[C@H](O)[C@H](O)C2=O)c(=O)[nH]c1=O` stands 6.98 µM; under `C=C1C=C[C@@H](CO)O[C@H]1n1cc(C)c(=O)[nH]c1=O`, 79.9 µM.
Consider `C=C1C=C[C@@H](COC(c2ccccc2)(c2ccccc2)c2ccccc2)O[C@H]1n1cc(C)c(=O)[nH]c1=O`, for which the IC50 came to 4.06 µM.
For the compound `Cc1cn([C@H]2C[C@H](N=[N+]=[N-])[C@@H](CO)O2)c(=O)[nH]c1=O` [ZIDOVUDINE], the IC50 came out at 22.4 µM.

The next test has as its system Caco-2. The test is described as follows: Cytotoxicity against human Caco-2 cells after 72 hrs. The class given is functional. Conditions: Caco-2, 72 h. Put shortly:
(§2)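 H4 or Caco-2 cells (6 × 10⁶ per plate) treated with 3-fold serial dilutions from 0.5 mg/mL and held 72 h at 37 °C in a humidified incubator. Results are mean % of treated (n = 2) versus control (n = 24) absorbance.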
`C=C1[C@@H](O)[C@@H](O)[C@@H](CO)O[C@H]1n1cc(C)c(=O)[nH]c1=O` yielded a CC50 of 70.4 µM.
Compound `Cc1cn([C@@H]2O[C@H](CO)[C@H](O)[C@H](O)C2=O)c(=O)[nH]c1=O` displayed a CC50 of 69.9 µM.
On to `C=C1C=C[C@@H](CO)O[C@H]1n1cc(C)c(=O)[nH]c1=O`, for which the CC50 stood at 2000 µM.
In the case of `C=C1C=C[C@@H](COC(c2ccccc2)(c2ccccc2)c2ccccc2)O[C@H]1n1cc(C)c(=O)[nH]c1=O`, the half-maximal cytotoxic concentration (CC50) came out at 1020 µM.

The subject of another test is Caco-2. The test is described as follows: Growth inhibition of human Caco-2 cells after 10 days. Conditions: Caco-2, 240 h. In kind it is functional, cell-based. Put shortly: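 Caco-2 monolayers in DMEM/10% fetal bovine serum received 3-fold dilutions from 0.5 mg/mL, six wells per compound, for 10 days at 37 °C, humidified. Colonies counted in each well. Results are mean % colony number of treated (n = 2) versus control (n = 24) wells.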
The compound `C=C1[C@@H](O)[C@@H](O)[C@@H](CO)O[C@H]1n1cc(C)c(=O)[nH]c1=O` registered a 50% inhibitory concentration (IC50) of 21.1 µM.
For the compound `Cc1cn([C@@H]2O[C@H](CO)[C@H](O)[C@H](O)C2=O)c(=O)[nH]c1=O`, the IC50 came out at 0.7 µM.
Same read-out and setting: under `C=C1C=C[C@@H](CO)O[C@H]1n1cc(C)c(=O)[nH]c1=O` stands 79.9 µM; under `C=C1C=C[C@@H](COC(c2ccccc2)(c2ccccc2)c2ccccc2)O[C@H]1n1cc(C)c(=O)[nH]c1=O`, 0.4 µM.

System in a further test: not listed separately
Description: Selectivity index, ratio of CC50 for human Caco-2 cells to IC50 for Rotavirus RF. In kind it is functional.
Conditions: not given
As for `C=C1[C@@H](O)[C@@H](O)[C@@H](CO)O[C@H]1n1cc(C)c(=O)[nH]c1=O`, the “Ratio CC50/IC50” value amounted to 28.61.
Turning to `Cc1cn([C@@H]2O[C@H](CO)[C@H](O)[C@H](O)C2=O)c(=O)[nH]c1=O`, the “Ratio CC50/IC50” value is reported as 28.65.
As to `Cc1cn([C@H]2C[C@H](N=[N+]=[N-])[C@@H](CO)O2)c(=O)[nH]c1=O` [ZIDOVUDINE], the “Ratio CC50/IC50” value is on record as 0.75.

System in the next test: not listed separately
The test is described as follows: Tumor selectivity index, ratio of CC50 for human H4 cells to CC50 for rhesus monkey MA104 cells. The class given is functional.
Conditions: not given
Turning to `C=C1[C@@H](O)[C@@H](O)[C@@H](CO)O[C@H]1n1cc(C)c(=O)[nH]c1=O`, the Ratio is reported as 8.3.
In the case of `Cc1cn([C@@H]2O[C@H](CO)[C@H](O)[C@H](O)C2=O)c(=O)[nH]c1=O`, the Ratio amounted to 8.3.
`C=C1C=C[C@@H](CO)O[C@H]1n1cc(C)c(=O)[nH]c1=O`: the Ratio is listed as 0.0058.
For `C=C1C=C[C@@H](COC(c2ccccc2)(c2ccccc2)c2ccccc2)O[C@H]1n1cc(C)c(=O)[nH]c1=O`, the Ratio was 0.16.
On the same count and under the same terms, with `O=c1[nH]cc(F)c(=O)[nH]1` [FLUOROURACIL] the figure was 16.67.

For another test, the system named is H4. The test is described as follows: Cytotoxicity against human H4 cells after 72 hrs. In kind it is functional. The conditions noted are these: H4, 72 h. Put shortly: as §2
The compound `C=C1[C@@H](O)[C@@H](O)[C@@H](CO)O[C@H]1n1cc(C)c(=O)[nH]c1=O` registered a CC50 of 1760 µM.
Take `Cc1cn([C@@H]2O[C@H](CO)[C@H](O)[C@H](O)C2=O)c(=O)[nH]c1=O`: the CC50 was found to be 1750 µM.
Turning to `C=C1C=C[C@@H](CO)O[C@H]1n1cc(C)c(=O)[nH]c1=O`, the half-maximal cytotoxic concentration (CC50) is 2.8 µM.
As for `C=C1C=C[C@@H](COC(c2ccccc2)(c2ccccc2)c2ccccc2)O[C@H]1n1cc(C)c(=O)[nH]c1=O`, half-maximal cytotoxicity (CC50) was put at 40.6 µM.
In the case of `O=c1[nH]cc(F)c(=O)[nH]1` [FLUOROURACIL], the CC50 is 3840 µM.

The subject of another test is Rotavirus. Description: Antiviral activity against Rotavirus RF in human Caco-2 cells assessed as neutralization of virus in solution before its attachment after 72 hrs. In kind it is functional, organism-based. Conditions: Caco-2, 72 h. An outline of the steps: as §1
Consider `C=C1[C@@H](O)[C@@H](O)[C@@H](CO)O[C@H]1n1cc(C)c(=O)[nH]c1=O`, for which the IC50 was 2.46 µM.
Take `Cc1cn([C@@H]2O[C@H](CO)[C@H](O)[C@H](O)C2=O)c(=O)[nH]c1=O`: the IC50 is 2.44 µM.

System in a further test: not listed separately
Description: Cytotoxicity against rhesus monkey MA104 cells after 72 hrs. Conditions: Macaca mulatta, MA104, 72 h. In kind it is functional.
`C=C1[C@@H](O)[C@@H](O)[C@@H](CO)O[C@H]1n1cc(C)c(=O)[nH]c1=O` came in with a CC50 of 211 µM.
On to `Cc1cn([C@@H]2O[C@H](CO)[C@H](O)[C@H](O)C2=O)c(=O)[nH]c1=O`, for which the CC50 turned out to be 210 µM.
As to `C=C1C=C[C@@H](CO)O[C@H]1n1cc(C)c(=O)[nH]c1=O`, it took 480 µM to reach half-maximal cytotoxicity (CC50).
As for `C=C1C=C[C@@H](COC(c2ccccc2)(c2ccccc2)c2ccccc2)O[C@H]1n1cc(C)c(=O)[nH]c1=O`, it took 244 µM to reach half-maximal cytotoxicity (CC50).
For the compound `O=c1[nH]cc(F)c(=O)[nH]1` [FLUOROURACIL], the midpoint of cytotoxicity, the CC50, lay at 231 µM.

System in a further test: not listed separately
Description: Selectivity index, ratio of CC50 for rhesus monkey MA104 cells to IC50 for Rotavirus RF after attachment to MA104 cells.
Conditions: not given
With `C=C1[C@@H](O)[C@@H](O)[C@@H](CO)O[C@H]1n1cc(C)c(=O)[nH]c1=O`, the “Ratio CC50/IC50” value is 30.03.
In the case of `Cc1cn([C@@H]2O[C@H](CO)[C@H](O)[C@H](O)C2=O)c(=O)[nH]c1=O`, the “Ratio CC50/IC50” value turned out to be 30.03.
As to `C=C1C=C[C@@H](CO)O[C@H]1n1cc(C)c(=O)[nH]c1=O`, the “Ratio CC50/IC50” value worked out at 5.99.
As for `C=C1C=C[C@@H](COC(c2ccccc2)(c2ccccc2)c2ccccc2)O[C@H]1n1cc(C)c(=O)[nH]c1=O`, the “Ratio CC50/IC50” value was determined as 60.
Consider `Cc1cn([C@H]2C[C@H](N=[N+]=[N-])[C@@H](CO)O2)c(=O)[nH]c1=O` [ZIDOVUDINE], for which the “Ratio CC50/IC50” value stood at 10.03.

System in the next test: not listed separately
Description: Selectivity index, ratio of CC50 for rhesus monkey MA104 cells to IC50 for Rotavirus RF. In kind it is functional.
Conditions: not given
As to `C=C1[C@@H](O)[C@@H](O)[C@@H](CO)O[C@H]1n1cc(C)c(=O)[nH]c1=O`, the “Ratio CC50/IC50” value worked out at 85.8.
With `Cc1cn([C@@H]2O[C@H](CO)[C@H](O)[C@H](O)C2=O)c(=O)[nH]c1=O`, the “Ratio CC50/IC50” value turned out to be 85.9.
Consider `Cc1cn([C@H]2C[C@H](N=[N+]=[N-])[C@@H](CO)O2)c(=O)[nH]c1=O` [ZIDOVUDINE], for which the “Ratio CC50/IC50” value is given as 3.01.
